According to ChEMBL document CHEMBL4665897, “α-Linolenic Acid-Valproic Acid Conjugates: Toward Single-Molecule Polypharmacology for Multiple Sclerosis” (ACS Med Chem Lett, 2020):
Active and inactive are the calls of the source. The calls are words filed in the database; no cut-off is given here.

Legend:
[1] = test system: Olineu; assay: Induction in mouse Oli-neu cell differentiation to oligodendrocytes assessed as decrease in cell number at 5 uM after 48 hrs; format: functional
Procedure, shortened: (§1)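 Oli-Neu cells (immortalized mouse oligodendrocyte precursors) exposed to 5 μM compound for 48 h. Proliferation was scored by cell counting and differentiation by filament length. Values are % of control, mean SE of at least three experiments, one-way ANOVA with Bonferroni.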

[2] = test system: Olineu; assay: Induction in mouse Oli-neu cell differentiation to oligodendrocytes assessed as increase in CNPase expression at 5 uM after 72 hrs by Western blot analysis; format: functional
Procedure, shortened: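 Oli-Neu cells exposed to 5 μM compound; Olig2 was assessed at 48 h and CNPase at 72 h. Values are % of control, mean SE of at least three experiments, one-way ANOVA with Bonferroni.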

[3] = test system: Cerebellar granule neurone; assay: Neuroprotective activity against glutamate/glycine-induced excitotoxicity in rat primary Cerebellar granule neurone at 5 uM preincubated for 6 hrs measured after 24 hrs by MTT assay; format: functional, tissue-based
Procedure, shortened: (§2)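 Primary rat cerebellar granule neurons at 8 DIV pretreated 6 h with compound (5, 10, 25 μM), then 100 μM glutamate/10 μM glycine added for a further 24 h with compound present. Viability was read by MTT, expressed as % of control. Values are mean SE of at least four experiments, each in triplicate.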

[4] = test system: Cerebellar granule neurone; assay: Neuroprotective activity against glutamate/glycine-induced excitotoxicity in rat primary Cerebellar granule neurone at 25 uM preincubated for 6 hrs measured after 24 hrs by MTT assay; format: functional, tissue-based; procedure, shortened: as §2
[5] = test system: Cerebellar granule neurone; assay: Neuroprotective activity against glutamate/glycine-induced excitotoxicity in rat primary Cerebellar granule neurone at 10 uM preincubated for 6 hrs measured after 24 hrs by MTT assay; format: functional, tissue-based; procedure, shortened: as §2
[6] = biological target: T1, Histone deacetylase (Homo sapiens) (UniProt Q13547+O15379+Q9UBN7+Q92769+Q9UQL6+Q8WUI4+Q9BY41+Q96DB2+P56524+Q9UKV0+Q969S8); assay: Inhibition of HDAC in human medulloblastoma (DAOY) cells assessed as increase in acetylated histone levels at […] after 48 hrs by densitometric analysis
[7] = biological target: T1, Histone deacetylase (Homo sapiens); assay: Inhibition of HDAC in human medulloblastoma (DAOY) cells assessed as increase in acetylated histone levels at 0.5 mM after 48 hrs by densitometric analysis
Procedure, shortened: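 HDAC inhibition in human DAOY medulloblastoma cells was read as acetylated histone H3 by immunoblot densitometry. […] Values are mean SD of three independent experiments, Newman–Keuls after ANOVA versus vehicle.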

[8] = test system: N9 (Mus musculus); assay: Immunomodulatory activity in LPS treated mouse N9 microglial cells assessed as shift in M1 neurotoxic phenotype to M2 neuroprotective by measuring TREM2 expression level at 0.5 uM preincubated for 6 hrs by western blot analysis
[9] = test system: N9 (Mus musculus); assay: Immunomodulatory activity in LPS treated mouse N9 microglial cells assessed as shift in M1 neurotoxic phenotype to M2 neuroprotective by measuring decrease in iNOS expression level at 0.5 uM preincubated for 6 hrs by western blot analysis
[10] = test system: N9 (Mus musculus); assay: Immunomodulatory activity in LPS treated mouse N9 microglial cells assessed as reduction in nitrite level at 0.5 uM preincubated for 6 hrs by Griess reagent assay; details: time 24.0 hrs
[11] = test system: Olineu; assay: Induction in mouse Oli-neu cell differentiation to oligodendrocytes assessed as decrease in Olig2 expression at 5 uM after 48 hrs by Western blot analysis
[12] = test system: Olineu; assay: Induction in mouse Oli-neu cell differentiation to oligodendrocytes assessed as increase in filament length at 5 uM after 48 hrs; format: functional; procedure, shortened: as §1

inhibition [6] | inhibition [7] | SMILES | Activity [1] | Activity [2] | Activity [3] | Activity [4] | Activity [5] | inhibition [8] | inhibition [9] | inhibition [10] | Activity [11] | Activity [12]
Active |  | CCCC(CCC)C(=O)O | Active | Active | inactive | inactive | inactive |  |  |  |  | 
 |  | CC/C=C\C/C=C\C/C=C\CCCCCCCC(=O)O |  |  |  | inactive |  |  |  |  |  | 
Active | Active | CC/C=C\C/C=C\C/C=C\CCCCCCCC(=O)NCCOC(=O)C(CCC)CCC | Active |  | Active | inactive | Active | inactive | Active | Active | Active | Active
Active | Active | CC/C=C\C/C=C\C/C=C\CCCCCCCC(=O)NCCNC(=O)C(CCC)CCC | Active | Active | Active | inactive | Active | inactive | Active | Active | Active | Active
